In ChEMBL document CHEMBL1641456, “Design, synthesis, and pharmacological evaluation of azetedine and pyrrolidine derivatives as dual norepinephrine reuptake inhibitors and 5-HT(1A) partial agonists” (Bioorg Med Chem Lett, 2011):

Columns and labels:
[1] = target: T1, Sodium-dependent noradrenaline transporter (Homo sapiens, UniProt P23975); experiment: Displacement of [3H]nisoxetine from human NET by scintillation proximity assay
Procedure, shortened: (§1)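 Human transporter binding by scintillation proximity assay: inhibition of [³H]nisoxetine (NET), [³H]WIN 35,428 (DAT) or [³H]citalopram (SERT) binding measured. Ki values are the mean of at least two experiments, each run in duplicate.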

[2] = target: T2, 5-hydroxytryptamine receptor 1A (Homo sapiens, UniProt P08908); experiment: Displacement of [3H]8-OH-DPAT from human cloned 5HT1A receptor by liquid scintillation spectrophotometry
T2 sequence (P08908 whole entry): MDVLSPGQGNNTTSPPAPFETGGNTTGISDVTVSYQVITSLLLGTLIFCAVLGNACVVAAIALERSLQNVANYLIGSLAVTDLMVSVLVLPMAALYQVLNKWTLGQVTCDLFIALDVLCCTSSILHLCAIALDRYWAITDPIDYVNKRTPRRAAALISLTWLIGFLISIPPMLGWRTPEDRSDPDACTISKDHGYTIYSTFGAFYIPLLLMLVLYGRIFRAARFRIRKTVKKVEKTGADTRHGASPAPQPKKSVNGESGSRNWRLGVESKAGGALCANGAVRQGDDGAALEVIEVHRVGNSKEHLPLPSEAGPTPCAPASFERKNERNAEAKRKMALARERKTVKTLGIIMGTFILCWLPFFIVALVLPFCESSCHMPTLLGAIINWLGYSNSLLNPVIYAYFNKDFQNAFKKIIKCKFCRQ

[3] = target: Sodium-dependent serotonin transporter (Homo sapiens, UniProt P31645); experiment: Displacement of [3H]citalopram from human SERT by scintillation proximity assay; procedure, shortened: as §1
Sodium-dependent serotonin transporter, sequence (P31645 whole entry): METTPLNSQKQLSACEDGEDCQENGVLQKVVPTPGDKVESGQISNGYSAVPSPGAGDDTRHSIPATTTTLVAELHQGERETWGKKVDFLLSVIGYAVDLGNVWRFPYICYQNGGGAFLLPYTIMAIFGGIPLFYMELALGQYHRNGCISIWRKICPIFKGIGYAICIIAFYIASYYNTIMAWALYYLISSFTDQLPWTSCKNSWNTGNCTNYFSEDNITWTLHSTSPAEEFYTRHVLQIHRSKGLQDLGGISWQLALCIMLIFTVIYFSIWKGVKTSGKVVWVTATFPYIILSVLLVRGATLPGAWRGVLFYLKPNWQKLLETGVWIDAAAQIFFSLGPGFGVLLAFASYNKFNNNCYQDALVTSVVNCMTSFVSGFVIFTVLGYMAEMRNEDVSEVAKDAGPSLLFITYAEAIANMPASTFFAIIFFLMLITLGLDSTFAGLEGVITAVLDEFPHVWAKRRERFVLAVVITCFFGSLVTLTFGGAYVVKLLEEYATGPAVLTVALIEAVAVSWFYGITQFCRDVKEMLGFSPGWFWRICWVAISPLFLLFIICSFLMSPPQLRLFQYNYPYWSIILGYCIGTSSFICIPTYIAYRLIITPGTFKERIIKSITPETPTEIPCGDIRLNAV

[4] = target: Sodium-dependent dopamine transporter (Homo sapiens, UniProt Q01959); experiment: Displacement of [3H]WIN-35,428 from human DAT by scintillation proximity assay; procedure, shortened: as §1
Sodium-dependent dopamine transporter, sequence (Q01959 whole entry): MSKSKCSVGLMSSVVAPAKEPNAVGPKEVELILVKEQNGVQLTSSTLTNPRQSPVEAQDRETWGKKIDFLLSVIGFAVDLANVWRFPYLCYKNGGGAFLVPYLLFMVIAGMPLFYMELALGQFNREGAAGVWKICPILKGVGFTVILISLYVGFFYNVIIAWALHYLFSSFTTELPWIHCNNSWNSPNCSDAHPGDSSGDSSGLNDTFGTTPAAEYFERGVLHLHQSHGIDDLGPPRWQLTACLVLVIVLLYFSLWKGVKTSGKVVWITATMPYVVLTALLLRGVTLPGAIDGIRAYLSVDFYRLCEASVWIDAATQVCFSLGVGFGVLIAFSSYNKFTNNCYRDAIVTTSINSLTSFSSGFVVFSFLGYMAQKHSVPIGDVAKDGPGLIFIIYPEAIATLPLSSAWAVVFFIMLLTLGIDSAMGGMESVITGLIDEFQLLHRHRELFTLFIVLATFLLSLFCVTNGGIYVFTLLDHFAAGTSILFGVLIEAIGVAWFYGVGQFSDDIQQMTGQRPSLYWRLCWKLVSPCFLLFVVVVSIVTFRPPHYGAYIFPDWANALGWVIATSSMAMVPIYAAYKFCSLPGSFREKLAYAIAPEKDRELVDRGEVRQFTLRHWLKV

Rattus norvegicus [5] = experiment: In vivo NET occupancy in sc dosed rat brain; format: functional; settings: read-out: ID50 (the source's name)
Procedure, shortened: (§2)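 Ex vivo NET and 5-HT1A occupancy in rat brain from a subcutaneous dose–response, read 1 h post-dose. ID50 derived from the dose–response. For 5-HT1A, the dose giving 10% receptor occupancy was also determined.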

Rattus norvegicus [6] = experiment: In vivo NET occupancy in rat brain at 10 mg/kg, sc after 1 hr; format: functional; settings: route subcutaneous
Procedure, shortened: (§3)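 Ex vivo receptor occupancy of NET and 5-HT1A in rat brain, collected 1 h after 10 mg/kg subcutaneous dosing.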

[7] = Drug level in rat brain at 10 mg/kg, sc after 1 hr; format: ADME, organism-based; design: dose 10 mg/kg, route subcutaneous; settings: read-out: Drug uptake
Procedure, shortened: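 Rats dosed subcutaneously at 10 mg/kg; total brain drug concentration measured 1 h post-dose. Reported as mean with SEM, n = 4.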

[8] = target: T1, Sodium-dependent noradrenaline transporter; experiment: […] at human cloned NET expressed in HEK293 cells by FLIPR assay; format: functional, cell-based
[9] = AUC ( 0 to 24 hrs) in dog at 5 mg/kg, po after 1 hr; format: ADME, organism-based, Canis lupus familiaris; design: time < 24 hr, dose 5 mg/kg, route oral; settings: plasma
[10] = Cmax in dog at 5 mg/kg, po after 1 hr; format: ADME, organism-based, Canis lupus familiaris; design: dose 5 mg/kg, route oral; settings: in vivo
Rattus norvegicus [11] = experiment: In vivo 5HT1A receptor occupancy in sc dosed rat brain; format: functional; procedure, shortened: as §2
Rattus norvegicus [12] = experiment: In vivo 5HT1A receptor occupancy in rat brain at 10 mg/kg, sc after 1 hr; format: functional; settings: route subcutaneous; procedure, shortened: as §3
[13] = target: T2, 5-hydroxytryptamine receptor 1A; experiment: Agonist activity at 5HT1A receptor by GTPgammaS binding assay; format: functional
[14] = Half life in dog at 5 mg/kg, po; format: ADME, organism-based, Canis lupus familiaris; design: dose 5 mg/kg, route oral; settings: in vivo
[15] = Tmax in dog at 5 mg/kg, po; format: ADME, organism-based, Canis lupus familiaris; design: dose 5 mg/kg, route oral; settings: in vivo

T1 sequence (P23975 whole entry): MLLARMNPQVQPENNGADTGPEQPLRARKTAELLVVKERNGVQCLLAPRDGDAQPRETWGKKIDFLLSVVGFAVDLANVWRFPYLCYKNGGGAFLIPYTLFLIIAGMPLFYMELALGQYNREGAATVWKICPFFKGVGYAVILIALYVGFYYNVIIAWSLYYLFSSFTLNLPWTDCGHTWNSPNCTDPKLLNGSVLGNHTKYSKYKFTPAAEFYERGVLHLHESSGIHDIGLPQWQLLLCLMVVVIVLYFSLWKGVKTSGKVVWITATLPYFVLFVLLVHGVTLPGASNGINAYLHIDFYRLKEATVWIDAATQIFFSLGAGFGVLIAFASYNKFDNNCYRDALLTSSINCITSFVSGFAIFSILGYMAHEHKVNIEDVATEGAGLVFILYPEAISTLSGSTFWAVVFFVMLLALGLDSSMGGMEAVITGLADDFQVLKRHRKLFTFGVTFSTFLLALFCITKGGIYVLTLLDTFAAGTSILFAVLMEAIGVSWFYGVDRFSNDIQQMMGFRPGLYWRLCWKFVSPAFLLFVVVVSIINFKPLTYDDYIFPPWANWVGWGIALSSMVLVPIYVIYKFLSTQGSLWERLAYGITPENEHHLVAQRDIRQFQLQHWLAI

Row | Compound | Ki [1] [µM] | Ki [2] [µM] | Ki [3] [µM] | Ki [4] [µM] | other results
1 | c1ccc(Oc2ccccc2OC2CNC2)cc1 | 1.64 | 0.057 | 2.67 | 2.09 | –
2 | Fc1ccccc1Oc1ccccc1OC1CNC1 | 0.528 | 0.022 | > 4.71 | 2.04 | –
3 | Fc1ccccc1Oc1cccc(F)c1OC1CNC1 | 0.507 | 0.012 | > 4.71 | > 4.86 | –
4 | Fc1cccc(F)c1Oc1cccc(F)c1OC1CNC1 | 0.482 | < 0.003 | > 4.62 | > 6.41 | –
5 | Cc1cccc(Cl)c1Oc1cccc(F)c1OC1CNC1 | 0.433 | 0.016 | > 4.61 | > 6.41 | –
6 | Fc1cccc(Oc2cccc(Cl)c2Cl)c1OC1CNC1 | 0.374 | 0.016 | 0.094 | 0.312 | –
7 | Fc1ccccc1Oc1ccccc1OC1CCNCC1 | 1 | 0.693 | > 4.71 | 4.51 | –
8 | Fc1ccccc1Oc1cccc(F)c1OC1CCNCC1 | 0.489 | 0.03 | > 4.65 | 2.19 | –
9 | Fc1ccccc1Oc1cccc(F)c1OC1CCCNC1 (centres undefined) | 1.95 | 0.09 | > 4.71 | > 5.59 | –
10 | Fc1ccccc1Oc1ccccc1OC1CCNC1 (centres undefined) | 1.35 | 0.193 | > 4.71 | > 6.22 | –
11 | Fc1ccccc1Oc1cccc(F)c1OC1CCNC1 (centres undefined) | 1.02 | 0.008 | > 4.71 | 3.88 | –
12 | Cc1cccc(F)c1Oc1cccc(F)c1OC1CCNC1 (centres undefined) | 0.328 | 0.004 | > 4.69 | > 6.46 | –
13 | Fc1cccc(Cl)c1Oc1cccc(F)c1O[C@H]1CCNC1 | 1.01 | – | > 4.53 | > 5.87 | –
14 | Fc1cccc(Cl)c1Oc1ncccc1OC1CCNC1 (centres undefined) | 1.14 | 0.203 | > 6.13 | > 4.62 | –
15 | Fc1ccccc1Oc1cccc(F)c1C1CCNCC1 | – | – | – | – | Activity (Rattus norvegicus [6]): 80%; concentration at 1 h [7]: 2230 ng/mL; Activity (Rattus norvegicus [12]): 62%

More lines, main results first:

Row | Ki [1] [µM] | Ki [2] [µM] | Ki [3] [µM] | Ki [4] [µM] | Compound | other results
16 | 0.198 | 0.014 | 1.71 | 4.7 | Fc1cccc(Oc2ccccc2Cl)c1OC1CNC1 | –
17 | 0.138 | 0.001 | > 4.9 | > 6.46 | Fc1cccc(Cl)c1Oc1cccc(F)c1OC1CNC1 | ED50 (Rattus norvegicus [5]): 1.2 mg/kg; Activity (Rattus norvegicus [6]): 87%; concentration at 1 h [7]: 5900 ng/mL; EC50 [8]: 0.028 µM; AUC(0-t) at 24 h [9]: 3480 ng·h/mL; Cmax [10]: 919 ng/mL; ID10 (Rattus norvegicus [11]): < 1 mg/kg; Activity (Rattus norvegicus [12]): 81%; EC50 [13]: 0.197 µM; half-life [14]: 2.35 h; Tmax [15]: 1 h
18 | 0.116 | 0.003 | 1.16 | > 6.46 | Cc1cccc(F)c1Oc1cccc(F)c1OC1CNC1 | Activity (Rattus norvegicus [6]): 84%; concentration at 1 h [7]: 5690 ng/mL; EC50 [8]: 0.239 µM; AUC(0-t) at 24 h [9]: 2800 ng·h/mL; Cmax [10]: 525 ng/mL; Activity (Rattus norvegicus [12]): 76%; EC50 [13]: 0.225 µM; half-life [14]: 3.01 h; Tmax [15]: 1 h
19 | 0.164 | 0.006 | > 4.62 | > 5.94 | Fc1cccc(Oc2c(Cl)cccc2Cl)c1OC1CNC1 | –
20 | 0.218 | 0.008 | 2.04 | > 6.37 | Fc1cccc(Cl)c1Oc1cccc(F)c1OC1CCNCC1 | –
21 | 0.323 | 0.004 | 3.25 | > 6.46 | Cc1cccc(F)c1Oc1cccc(F)c1OC1CCNCC1 | –
22 | 0.192 | 0.019 | 2.23 | 2.03 | Fc1cccc(Oc2ccccc2Cl)c1OC1CCNC1 (centres undefined) | –
23 | 0.226 | – | > 4.9 | > 6.46 | Fc1cccc(Cl)c1Oc1cccc(F)c1OC1CCNC1 (centres undefined) | Activity (Rattus norvegicus [6]): 54%; concentration at 1 h [7]: 5620 ng/mL; EC50 [8]: 0.097 µM; Activity (Rattus norvegicus [12]): 73%
24 | 0.11 | – | > 4.53 | > 5.87 | Fc1cccc(Cl)c1Oc1cccc(F)c1O[C@@H]1CCNC1 | AUC(0-t) at 24 h [9]: 560 ng·h/mL; Cmax [10]: 146 ng/mL; half-life [14]: 1.85 h; Tmax [15]: 1 h
25 | 0.073 | 0.064 | > 6.28 | > 4.26 | Fc1cccc(Cl)c1Oc1ncccc1OC1CNC1 | –
